High-throughput results deposited in PubChem BioAssay by The Scripps Research Institute Molecular Screening Center.
Compounds with a hit are over-represented: about 3.3% of the library has one in this group of screens.
PRMT1 FP inh: PRMT1 (human) inhibition, primary screen. inhibition, % at 2.79 µM. recombinant PRMT1, activity-based probe fluorescence polarization. AID 652257. hit rate 1.3% among 370,000. Q99873;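 active = inhibition above about 21% made by adding two undisclosed values, limit read from the data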
HTRA1 inhibitor: inhibitors of human serine peptidase HTRA1; Q92743; recombinant HTRA1, FP-rhodamine activity-based probe, fluorescence polarization; inhibition, % at 5.96 µM; hit rate 0.5% among 340,000; AID 504803; in the data active = inhibition above about 36%;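 note: 0% = enzyme with DMSO and 100% = wells lacking enzyme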
Target sequence (Q92743 whole entry, looked up): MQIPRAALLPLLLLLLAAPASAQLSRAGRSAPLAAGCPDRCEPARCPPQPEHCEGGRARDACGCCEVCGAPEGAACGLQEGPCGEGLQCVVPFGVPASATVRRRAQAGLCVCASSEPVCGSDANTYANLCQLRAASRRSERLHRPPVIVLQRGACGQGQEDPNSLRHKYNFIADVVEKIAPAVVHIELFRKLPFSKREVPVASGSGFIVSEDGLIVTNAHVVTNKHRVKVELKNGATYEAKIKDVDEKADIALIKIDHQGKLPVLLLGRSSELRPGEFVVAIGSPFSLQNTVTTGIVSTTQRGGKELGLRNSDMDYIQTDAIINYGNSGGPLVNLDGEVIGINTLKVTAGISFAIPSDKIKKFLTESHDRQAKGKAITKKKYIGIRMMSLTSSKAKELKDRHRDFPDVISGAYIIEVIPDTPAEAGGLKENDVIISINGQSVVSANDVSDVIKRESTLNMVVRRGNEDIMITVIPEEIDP
rCAG RNA binder: molecules binding r(CAG) RNA repeats; r(CAG) RNA repeat, TO-PRO-1 dye displacement fluorescence; inhibition, % at 3 µM; hit rate 1.3% among 370,000;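 active = inhibition above the plate cutoff, the mean of all test compounds on that plate plus 3 SD, cut at about 35% in these data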;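 note: 0% = DMSO alone and 100% = 100 µM mitoxantrone as full dye displacement; higher means more dye released from RNA so lower well fluorescence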
SIAE inh: human SIAE inhibition, primary screen; AID 1053197; SIAE FP-Rh probe binding, fluorescence polarization; hit rate 0.69% among 370,000; inhibition, % at 9.66 µM;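 active = inhibition above a cutoff: mean of compounds within the control limits plus 3 SD of those, cut at about 17% in these data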;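 note: 0% = plate median of compound wells and 100% = probe without SIAE protein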
ABHD4 inh: inhibitors of mouse ABHD4. Q8VD66. purified mABHD4, FP-Rh probe fluorescence polarization. inhibition, % at 8.92 µM. hit rate 0.54% among 370,000. AID 720543;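 active = inhibition exceeding the mean over every tested compound plus 3 SD, cut at about 30% in these data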;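 note: 0% = plate median of compound wells and 100% = S159A mutant with DMSO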
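Test system: mABHD4 protein | Buffer or medium: HEPES pH 7.0 buffer, 150 mM NaCl, 0.01% Pluronic F-127 | Probe or stimulus: FP-Rh fluorescent activity-based probe, added after compound pre-incubation | Timing: Pre-incubation 45 min, probe exposure 60 min, at 25 °C | Technique: Fluorescence polarization, excitation 525 nm, emission 598 nm, BODIPY TMR filters | Repeats: Single well per compound (singlicate)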
rCAG bind conf: r(CAG) RNA repeat binding, confirmation; shares compounds with rCAG RNA binder; TO-PRO-1 dye displacement fluorescence; inhibition, % at 3 µM; hit rate 70% among 4,300; AID 652065;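 active = inhibition above a per-plate cutoff, the mean inhibition of sample wells plus 3 SD, cut at about 35% in these data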;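 note: loss of TO-PRO-1 fluorescence as compound displaces dye from 1x1 AA loop RNA; 0% = DMSO only wells and 100% = 100 µM mitoxantrone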
DNA CAG counter: DNA CAG dye complex inhibition counter-screen; d(CAG) DNA oligo TO-PRO-1 dye displacement, fluorescence; inhibition, % at 3 µM; shares compounds with rCAG RNA binder; hit rate 94% among 4,300; AID 652068;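 active = inhibition above its plate's cutoff, the mean test-well inhibition plus 3 SD, cut at about 4.8% in these data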;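 note: 0% = DNA dye mix with DMSO and 100% = 100 µM mitoxantrone; hits displace the dye from DNA and so lower well fluorescence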
DNA CAG DR: counter-screen for rCAG binders: inhibitors of DNA CAG TO-PRO-1 complex; shares compounds with rCAG RNA binder; DNA CAG/GTC duplex TO-PRO-1 dye displacement fluorescence; IC50, µM; hit rate 20% among 250; in the data active = IC50 below about 10 µM
Active calls of the source: *; / = no result shown.

SMILES	PRMT1 FP inh	HTRA1 inhibitor	rCAG RNA binder	SIAE inh	ABHD4 inh	rCAG bind conf	DNA CAG counter	others
CO/N=C(\C(=O)N[C@@H]1C(=O)N2C(C(=O)O)=C(COC(N)=O)CS[C@H]12)c1ccco1	8	1	19	1	3	/	/
CCCCNC(=O)Nc1ccccc1C(=O)NCCC	3	3	-1	3	-1	/	/
CCOC(=O)Cc1csc(NC(=O)Nc2cccc(Cl)c2)n1	0	-27	53*	-3	-27	17	16*
CCC(Oc1ccc(C)cc1)C(=O)Nc1ccc(S(=O)(=O)Nc2cc(C)on2)cc1 (stereo unspecified)	-1	2	36*	3	-17	21	2
COc1ccc(C(Nc2cc(C)ccn2)c2ccc3ccc(C)nc3c2O)cc1 (stereo unspecified)	9	16	0	1	5	/	/
COc1ccc(Cn2cc(CN3[C@@H](C)COc4cc(Br)ccc4S3(=O)=O)nn2)cc1	2	/	2	7	0	/	/
COc1cc(/C=C2\C(=N)N3N=C(S(C)(=O)=O)SC3=NC2=O)ccc1OS(=O)(=O)c1ccc(C)cc1	0	-16	51*	-20	14	87*	59*
O=C(C[C@@H]1C/C=C\CCCC(=O)OC[C@@H]2CCCN2C1=O)NCCO	-3	1	-3	1	-5	/	/
COc1ccc(Cl)cc1NC(=S)N(Cc1ccc(C(=O)O)cc1)Cc1ccc(OC)c(OC)c1	5	-14	50*	-6	-12	48*	15*
CN(C)S(=O)(=O)c1cccc(C(=O)N2CCc3ccccc32)c1	-2	-9	-6	5	1	/	/
CCC(c1nc2ccccc2[nH]1)n1c(-c2ccc3cc[nH]c3c2)nc2ccccc21 (stereo unspecified)	6	/	14	-6	-28	/	/
Cc1ccc(S(=O)(=O)/N=C2\C=C(NS(=O)(=O)c3ccccc3)C(=O)c3ccccc32)cc1	-1	-2	40*	-6	27	84*	51*
Cc1ccn2c(=O)c(C(=O)NC3CCCCC3C)c(O)nc2c1 (stereo unspecified)	0	1	1	10	4	/	/
Cc1cccc(OCC(=O)N/N=C/c2sc(=O)n(Cc3cccc(C(=O)O)c3)c2Cl)c1	5	-1	35*	-2	-4	37*	10*
CCOC(=O)C1=NN(C(=O)Nc2cccc(C(F)(F)F)c2)C2C(=O)N(c3cccc(C(F)(F)F)c3)C(=O)C12 (stereo unspecified)	7	-36	83*	-19	-53	23	5.8*
CC(=O)NNc1nc2ccccc2s1	3	3	0	7	11	/	/
O=C(O)CCC(=O)Nc1ccc(-c2csc(Nc3cccc4ccccc34)n2)cc1	1	-10	49*	3	22	49*	18*
CC(=O)Nc1ccc(NC(=O)CSC2=NS(=O)(=O)c3cc(Cl)ccc3N2)cc1	-3	0	22	10	-1	/	/
CCN(CC)C(=O)c1sc2nc(-c3cccs3)cc(-c3ccc(Cl)cc3)c2c1N	15	-31	15	-14	-6	/	/
COC(=O)c1ccc(Nc2nnc(-c3ccc(C)c(S(=O)(=O)NCC4CCCO4)c3)c3ccccc23)cc1 (stereo unspecified)	1	-23	0	-10	4	/	/
NS(=O)(=O)c1ccc(NC(=O)CSc2cn[nH]n2)cc1	0	-8	2	0	-1	/	/
O=C(O)c1cc2ccccc2c2c1C(=O)c1ccccc1-2	0	1	4	-1	3	/	/
O=S(=O)(Nc1ccc(S(=O)(=O)Nc2cccc3ccccc23)cc1)c1ccccc1	2	-23	35*	-9	-13	24	5.5*
Cc1cccc(NC(=S)NNc2ncc(C(F)(F)F)cc2Cl)c1	1	27	5	-3	1	/	/
Cc1nc(Nc2nc(-c3ccccc3)cc(=O)[nH]2)nc2ccccc12	3	-33	37*	-16	-19	19	6.5*
SMILES	PRMT1 FP inh	HTRA1 inhibitor	rCAG RNA binder	SIAE inh	ABHD4 inh	rCAG bind conf	DNA CAG counter	others
Cn1c2c(c(=O)[nH]c1=O)C(c1ccc(O)cc1)C1=C(N2)c2ccccc2C1=O (stereo unspecified)	3	/	27	-23	-3	/	/
Cc1ccccc1-n1ncc2c1CC(C)(C)CC2NC(=O)CN1CCCC1=O (stereo unspecified)	-5	0	-7	-2	4	/	/
Cc1nn(-c2ccccc2)c(Cl)c1/C=N/Nc1ccc(Cl)c(C(=O)O)c1	12	-1	26	6	5	/	/
Cc1nc(SC2CC(=O)N(c3ccccc3)C2=O)nc2c1CCCC2 (stereo unspecified)	8	-1	-1	-1	1	/	/
O=C(O)c1cc(NC(=O)c2ccc(Cl)c([N+](=O)[O-])c2)cc(C(=O)O)c1	1	-3	11	0	1	/	/
CC1(C)CCC(C)(C)c2cc(NC(=O)c3ccc(C(=O)O)cc3)ccc21	-6	/	53*	-8	-34	36*	7.5*
COc1ccc(OC)c(C2CC(=O)N3CN(c4cccc(Cl)c4)CSC3=C2C#N)c1 (stereo unspecified)	18	2	21	0	5	/	/
Cc1noc(NS(=O)(=O)c2ccc(NC(=O)c3ccccc3NS(=O)(=O)c3ccc(F)c(F)c3)cc2)c1C	-2	3	76*	4	0	69*	30*
Cc1coc2cc3oc(=O)c(CCC(=O)NCC(=O)O)c(C)c3cc12	0	7	4	-1	2	/	/
CC1(C)CC(=O)C2=C(C1)c1c(ccc3ccccc13)NC2c1cc([N+](=O)[O-])cc([N+](=O)[O-])c1O (stereo unspecified)	8	-15	93*	-1	25	89*	64*
CC(=O)Nc1cc2c3c(cccc3c1)-c1ccccc1-2	1	-8	6	-5	-5	/	/
CCc1ccc2c(c1)NC(=O)C2(C)Cc1ccc(F)cc1 (stereo unspecified)	0	/	-2	-4	24	/	/
CCOC(=O)C1CCCN(C(=O)Cn2sc3nc(C)cc(C)c3c2=O)C1 (stereo unspecified)	/	7	/	/	/	/	/
COc1ccc(-c2cc(=O)oc3c(C)c(OCC(=O)N[C@@H](Cc4ccc(O)cc4)C(=O)O)ccc23)cc1	4	-3	47*	-16	-5	46*	13*
COc1ccc(NS(=O)(=O)c2cccc(C(=O)NN=Cc3cc(Br)c(O)c(Br)c3)c2)cc1	3	23	39*	-26	1	43*	17*
